ChEMBL document CHEMBL1150294, “Synthesis of indirubin-N'-glycosides and their anti-proliferative activity against human cancer cell lines” (Bioorg Med Chem, 2008)
pIC50: −log10 of the molar value.

What was measured:
A-427 = assay: Antiproliferative activity against human A427 cells after 96 hrs by crystal violet assay; type: functional, cell-based; details: A-427, 96 h
How it was run: (§1)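 Adherent lines from DSMZ grown in RPMI 1640 with 10% FCS plus penicillin G/streptomycin. Seeded at 1000 cells/well 24 h before dosing, with an untreated plate fixed at dosing as the time-zero reference. Compounds came from DMSO series, five concentrations at 0.1% final DMSO, eight wells each. Exposure was continuous for 96 h. Cells were glutaraldehyde-fixed, stained with 0.02% crystal violet, dye eluted in 70% ethanol, OD 570 nm. Results are corrected T/C% against time-zero.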

[1] = Antiproliferative activity against human KYSE70 cells after 96 hrs by crystal violet assay; type: functional, cell-based; details: KYSE-70, 96 h; how it was run: as §1
5637 [2] = assay: Antiproliferative activity against human 5637 cells after 96 hrs by crystal violet assay; type: functional, cell-based; details: Homo sapiens, 5637, 96 h; how it was run: as §1
MCF7 = assay: Antiproliferative activity against human MCF7 cells after 96 hrs by crystal violet assay; type: functional, cell-based; details: MCF7, 96 h; how it was run: as §1
5637 [3] = assay: Growth inhibition of human 5637 cells at 12.5 uM after 96 hrs by crystal violet assay; type: functional; details: Homo sapiens, 5637, 96 h; how it was run: as §1
[4] = Growth inhibition of human KYSE70 cells at 12.5 uM after 96 hrs by crystal violet assay; type: functional; details: KYSE-70, 96 h; how it was run: as §1

| Compound | pIC50 (MCF7) | pIC50 (A-427) | pIC50 [1] | pIC50 5637 [2] | inhibition at 12.5 µM 5637 [3] [%] | inhibition at 12.5 µM [4] [%] |
| --- | --- | --- | --- | --- | --- | --- |
| O=C1/C(=C2/C(=O)N([C@@H]3O[C@H](CO)[C@H](O)[C@H](O)[C@H]3O)c3ccccc32)Nc2ccccc21 | 4.59 | 4.88 | 4.38 | 4.60 |  |  |
| C[C@@H]1O[C@H](N2C(=O)/C(=C3\Nc4ccc(Cl)cc4C3=O)c3ccccc32)[C@H](O)[C@H](O)[C@H]1O | 5.10 |  | 5.23 | 5.08 |  |  |
| C[C@@H]1O[C@H](N2C(=O)/C(=C3\Nc4ccccc4\C3=N/O)c3ccccc32)[C@H](O)[C@H](O)[C@H]1O | 4.77 |  | 4.81 | 4.81 |  |  |
| O=C1/C(=C2/C(=O)N([C@@H]3O[C@H](CO)[C@@H](O)[C@H](O)[C@@H]3O)c3ccccc32)Nc2ccccc21 | 5.37 | 5.26 | 4.93 | 4.97 |  |  |
| C[C@@H]1O[C@@H](N2C(=O)/C(=C3\Nc4ccccc4C3=O)c3ccccc32)[C@H](O)[C@H](O)[C@H]1O | 6.17 | < 4.60 | < 4.60 | < 4.60 | < 20 | < 20 |
| C[C@@H]1O[C@@H](N2C(=O)/C(=C3\Nc4ccc(Cl)cc4C3=O)c3ccccc32)[C@H](O)[C@H](O)[C@H]1O | 5.16 |  | 4.82 | 4.89 |  |  |
| O=C(O)CCCc1ccc(N(CCCl)CCCl)cc1 [CHLORAMBUCIL] | 4.74 | 5.02 | 4.42 | 5.18 |  |  |

Now from value to compound, other results behind:

| pIC50 (MCF7) | Compound | pIC50 (A-427) | pIC50 [1] | pIC50 5637 [2] | inhibition at 12.5 µM 5637 [3] [%] | inhibition at 12.5 µM [4] [%] |
| --- | --- | --- | --- | --- | --- | --- |
| 5.21 | Cc1cc(C)c2c(c1)N([C@H]1O[C@@H](C)[C@H](O)[C@@H](O)[C@H]1O)C(=O)/C2=C1\Nc2ccccc2C1=O |  | < 4.90 | < 4.90 | < 20 | < 20 |
| 4.80 | O=C1/C(=C2/C(=O)N([C@@H]3O[C@H](CO)[C@@H](O)[C@H](O)[C@H]3O)c3ccccc32)Nc2ccccc21 | 4.93 | 4.54 | 4.84 |  |  |
| 6.12 | C[C@@H]1O[C@H](N2C(=O)/C(=C3\Nc4ccccc4C3=O)c3ccccc32)[C@H](O)[C@H](O)[C@H]1O | < 4.90 | < 4.90 | < 4.90 |  |  |
| 5.17 | Nc1ncn([C@@H]2O[C@H](CO)[C@@H](O)[C@H]2O)c(=O)n1 [AZACITIDINE] | 6.20 | 5.80 | 5.76 |  |  |
| 6.30 | COc1cc([C@@H]2c3cc4c(cc3[C@@H](O[C@@H]3O[C@@H]5CO[C@@H](C)O[C@H]5[C@H](O)[C@H]3O)[C@H]3COC(=O)[C@H]23)OCO4)cc(OC)c1O [ETOPOSIDE] | 6.89 | 6.03 | 6.27 |  |  |
